Key:
[1] = system: Rattus norvegicus; experiment: Antiinflammatory activity in po dosed rat assessed as inhibition of carrageenan-induced paw edema; type: functional; conditions: for ED50: Rattus norvegicus, po, read-out: ID50 (the source's name)
Outline: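 Carrageenan paw edema (Winter method) in male rats, seven animals per dose. Drug given orally as a suspension in 0.5% CMC at three or more dose levels within 0.1–18 mg/kg.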

[2] = Acute toxicity in po dosed rat after 7 days; conditions: in vivo
[3] = system: Rattus norvegicus; experiment: Antiinflammatory activity in Wistar albino rat assessed as inhibition of adjuvant-induced arthritis at 0.25 mg/kg, po administered for 14 days prior to adjuvant challenge relative to control; type: functional
Outline: (§1)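 Adjuvant arthritis in female rats, ten animals per dose. Oral treatment given either prophylactically or therapeutically at the stated doses. Percent inhibition reported as mean ± SE.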

[4] = system: Rattus norvegicus; experiment: Antiinflammatory activity in Wistar albino rat assessed as inhibition of adjuvant-induced arthritis at 0.25 mg/kg, po administered for 14 days followed by adjuvant challenge relative to control; type: functional; conditions: 336 h; outline: as §1
[5] = system: Mus musculus; experiment: Analgesic activity in po dosed mouse assessed as inhibition of acetic acid-induced writhing; type: functional
Outline: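 Acetic acid writhing test (Koster method) in male mice, ten animals per dose level.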

[6] = system: Rattus norvegicus; experiment: Analgesic activity in carrageenan-treated po dosed rat assessed as concentration required to double pain index of control; type: functional
Outline: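 Randall–Selitto paw-pressure test in male rats after carrageenan injection, seven animals per dose level. Pain index = pain threshold after carrageenan / threshold before carrageenan. AID2.0 is the dose doubling the control group's pain index. It and its 95% fiducial limits come from a least-squares regression line, with limits by Fieller's equation.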

[7] = Toxicity in po dosed rat assessed as induction of gastric lesion; type: organism-based, Stomach; conditions: in vivo, read-out: UD50 (the source's name)
Outline: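 Gastric lesions scored by the Jahn and Adrian method in male rats, ten animals per dose level, after oral dosing. UD50 and 95% fiducial limits by the Litchfield–Wilcoxon method.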

[8] = system: Rattus norvegicus; experiment: Antiinflammatory activity in rat with acute phase of inflammation assessed as inhibition of adjuvant-carrageenan-induced paw edema at 2 mg/kg, po relative to control; type: functional
Outline: (§2)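 Adjuvant-carrageenan-induced inflammation in female rats, ten animals per dose. Oral dosing at 1 or 2 mg/kg. Edema inhibition scored separately for the acute and prolonged phases, given as % inhibition (mean ± SE).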

[9] = system: Rattus norvegicus; experiment: Antiinflammatory activity in rat with prolonged phase of inflammation assessed as inhibition of adjuvant-carrageenan-induced paw edema at 2 mg/kg, po relative to control; type: functional; outline: as §2
[10] = system: Rattus norvegicus; experiment: Antiinflammatory activity in rat with acute phase of inflammation assessed as inhibition of adjuvant-carrageenan-induced paw edema at 1 mg/kg, po relative to control; type: functional; outline: as §2
[11] = system: Rattus norvegicus; experiment: Antiinflammatory activity in rat with prolonged phase of inflammation assessed as inhibition of adjuvant-carrageenan-induced paw edema at 1 mg/kg, po relative to control; type: functional; outline: as §2
[12] = system: Rattus norvegicus; experiment: Potency index, ratio of indomethacin ID50 to compound ID50 for antiinflammatory activity in po dosed rat assessed as inhibition of carrageenan-induced paw edema; type: functional
Outline: (§3)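 The ratio uses oral carrageenan paw-edema ID50 values from male rats, seven animals per dose, with drugs suspended in 0.5% CMC. Each ID50 comes from a least-squares dose–response regression. The index is reference ID50 divided by test ID50 on a weight basis.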

[13] = system: Rattus norvegicus; experiment: Potency index, ratio of phenylbutazone ID50 to compound ID50 for antiinflammatory activity in po dosed rat assessed as inhibition of carrageenan-induced paw edema; type: functional; outline: as §3
[14] = system: Rattus norvegicus; experiment: Potency index, ratio of ketoprofen ID50 to compound ID50 for antiinflammatory activity in po dosed rat assessed as inhibition of carrageenan-induced paw edema; type: functional; outline: as §3
[15] = system: Rattus norvegicus; experiment: Antiinflammatory activity in Wistar albino rat assessed as inhibition of adjuvant-induced arthritis at 0.5 mg/kg, po administered for 14 days prior to adjuvant challenge relative to control; type: functional; outline: as §1
[16] = system: Rattus norvegicus; experiment: Antiinflammatory activity in Wistar albino rat assessed as inhibition of adjuvant-induced arthritis at 0.5 mg/kg, po administered for 14 days followed by adjuvant challenge relative to control; type: functional; conditions: 336 h; outline: as §1
[17] = system: Rattus norvegicus; experiment: Antiinflammatory activity in Wistar albino rat assessed as inhibition of adjuvant-induced arthritis at 10 mg/kg, po administered for 14 days prior to adjuvant challenge relative to control; type: functional; outline: as §1
[18] = system: Rattus norvegicus; experiment: Antiinflammatory activity in Wistar albino rat assessed as inhibition of adjuvant-induced arthritis at 10 mg/kg, po administered for 14 days followed by adjuvant challenge relative to control; type: functional; conditions: 336 h; outline: as §1
[19] = system: Rattus norvegicus; experiment: Antiinflammatory activity in Wistar albino rat assessed as inhibition of adjuvant-induced arthritis at 2 mg/kg, po administered for 14 days prior to adjuvant challenge relative to control; type: functional; outline: as §1
[20] = system: Rattus norvegicus; experiment: Antiinflammatory activity in Wistar albino rat assessed as inhibition of adjuvant-induced arthritis at 1 mg/kg, po administered for 14 days followed by adjuvant challenge relative to control; type: functional; conditions: 336 h; outline: as §1
[21] = system: Rattus norvegicus; experiment: Antiinflammatory activity in Wistar albino rat assessed as inhibition of adjuvant-induced arthritis at 30 mg/kg, po administered for 14 days prior to adjuvant challenge relative to control; type: functional; outline: as §1
[22] = system: Rattus norvegicus; experiment: Antiinflammatory activity in Wistar albino rat assessed as inhibition of adjuvant-induced arthritis at 30 mg/kg, po administered for 14 days followed by adjuvant challenge relative to control; type: functional; conditions: 336 h; outline: as §1

O=C(O)Cc1cccc2c1C(=O)c1ccccc1CO2
ED50 [1]: > 18 mg/kg

COC(=O)Cc1ccc2c(c1)C(=O)c1ccccc1CO2
ED50 [1]: 15.2 mg/kg

CCOC(=O)Cc1ccc2c(c1)C(=O)c1ccccc1CO2
ED50 [1]: 17.8 mg/kg

O=C(O)Cc1cc2c(c([N+](=O)[O-])c1)OCc1ccccc1C2=O
ED50 [1]: > 18 mg/kg

O=C(O)Cc1ccc2c(c1)C(=O)c1ccc(Cl)cc1CO2
ID30 [1]: 3 mg/kg | ED50 [1]: 41.6 mg/kg

COc1ccc2c(c1)COc1ccc(CC(=O)O)cc1C2=O
ED50 [1]: > 18 mg/kg

O=C(O)Cc1ccc2c(c1)C(=O)c1cc(Cl)ccc1CO2
ID30 [1]: > 18 mg/kg | ED50 [1]: > 18 mg/kg

CC(C(=O)[O-])c1ccc2c(c1)C(=O)c1ccccc1CO2.CC(C(=O)[O-])c1ccc2c(c1)C(=O)c1ccccc1CO2.[Ca+2] (configuration not stated)
ED50 [1]: 3.5 mg/kg

CC(C(=O)O)c1ccc2c(c1)C(=O)c1ccc(Cl)cc1CO2 (configuration not stated)
ED50 [1]: 7.6 mg/kg

CCOC(=O)Cc1ccc2c(c1)OCc1ccccc1C2=O
ED50 [1]: 8.6 mg/kg

O=C(O)Cc1ccc2c(c1)OCc1cc(Cl)ccc1C2=O
ED50 [1]: 7.6 mg/kg

O=C(O)Cc1ccc2c(c1)OCc1cc(F)ccc1C2=O
ED50 [1]: > 9 mg/kg

O=C(O)Cc1ccc2c(c1)OCc1cc(I)ccc1C2=O
ED50 [1]: 6.7 mg/kg

COc1ccc2c(c1)COc1cc(CC(=O)O)ccc1C2=O
ED50 [1]: > 9 mg/kg

Cc1ccc2c(c1)COc1cc(CC(=O)O)ccc1C2=O
ED50 [1]: 6.6 mg/kg

O=C(O)Cc1ccc2c(c1)OCc1cc(C(F)(F)F)ccc1C2=O
ED50 [1]: > 9 mg/kg

CC(C(=O)O)c1ccc2c(c1)OCc1cc(Cl)ccc1C2=O (configuration not stated)
LD50 at 168 h [2]: 12.1 mg/kg | ED50 [1]: 1.4 mg/kg | inhibition in vivo at 0.25 mg/kg [3]: 50% | inhibition in vivo at 0.25 mg/kg [4]: 26% | ED50 [5]: 36 mg/kg | AID2.0 (dose doubling pain index) [6]: 0.28 mg/kg | TD50 [7]: 32.3 mg/kg

CC(C(=O)O)c1ccc2c(c1)OCc1cc(F)ccc1C2=O (configuration not stated)
ED50 [1]: 4 mg/kg

CC(C(=O)O)c1ccc2c(c1)OCc1cc(I)ccc1C2=O (configuration not stated)
ED50 [1]: 4.8 mg/kg

CC(C(=O)O)c1ccc2c(c1)OCc1cc(C(F)(F)F)ccc1C2=O (configuration not stated)
ED50 [1]: > 9 mg/kg

CC(C(=O)O)c1ccc2c(c1)OCc1ccc(Cl)cc1C2=O (configuration not stated)
ED50 [1]: 11.9 mg/kg

CC(C(=O)O)c1ccc2c(c1)C(=O)c1ccccc1CO2 (racemic)
ID50 [1]: 2.6 mg/kg | inhibition in vivo at 2 mg/kg [8]: 57% | inhibition in vivo at 2 mg/kg [9]: 82% | inhibition in vivo at 0.25 mg/kg [3]: 36% | inhibition in vivo at 0.25 mg/kg [4]: 12% | ED50 [5]: 14 mg/kg | AID2.0 (dose doubling pain index) [6]: 0.4 mg/kg | TD50 [7]: 14.1 mg/kg

CC(C(=O)O)c1ccc2c(c1)OCc1ccccc1C2=O (racemic)
LD50 at 168 h [2]: 34.2 mg/kg | ID50 [1]: 0.76 mg/kg | inhibition in vivo at 1 mg/kg [10]: 59% | inhibition in vivo at 1 mg/kg [11]: 110% | inhibition in vivo at 0.25 mg/kg [3]: 55% | inhibition in vivo at 0.25 mg/kg [4]: 30% | ED50 [5]: 11 mg/kg | AID2.0 (dose doubling pain index) [6]: 0.18 mg/kg | TD50 [7]: 11.4 mg/kg

CC(C(=O)O)c1ccc2c(c1)C(=O)c1ccccc1CO2 (stereo in doubt; 10)
ID50 [1]: 1.3 mg/kg

CC(C(=O)O)c1ccc2c(c1)C(=O)c1ccccc1CO2 (stereo in doubt; 11)
ID50 [1]: 7.5 mg/kg

CC(C(=O)O)c1ccc2c(c1)OCc1ccccc1C2=O (stereo in doubt; 23)
ED50 [1]: 0.43 mg/kg | Ratio [12]: 15.4 | Ratio [13]: 165.4 | Ratio [14]: 32.3

CC(C(=O)O)c1ccc2c(c1)OCc1ccccc1C2=O (stereo in doubt; 24)
ID50 [1]: 0.67 mg/kg

COc1ccc2c(c1)c(CC(=O)O)c(C)n2C(=O)c1ccc(Cl)cc1 [INDOMETHACIN]
LD50 at 168 h [2]: 18.9 mg/kg | ED50 [1]: 8.4 mg/kg | inhibition in vivo at 2 mg/kg [8]: 48% | inhibition in vivo at 2 mg/kg [9]: 85% | inhibition in vivo at 0.5 mg/kg [15]: 48% | inhibition in vivo at 0.5 mg/kg [16]: 26% | ED50 [5]: 10 mg/kg | AID2.0 (dose doubling pain index) [6]: 1.53 mg/kg | TD50 [7]: 6.6 mg/kg

O=C(O)Cc1ccc2c(c1)C(=O)c1ccccc1CO2 [ISOXEPAC]
LD50 at 168 h [2]: 199 mg/kg | ED50 [1]: 14.3 mg/kg | inhibition in vivo at 2 mg/kg [8]: 28% | inhibition in vivo at 2 mg/kg [9]: 55% | inhibition in vivo at 10 mg/kg [17]: 77% | inhibition in vivo at 10 mg/kg [18]: 56% | ED50 [5]: 95 mg/kg | AID2.0 (dose doubling pain index) [6]: 3.18 mg/kg | TD50 [7]: 63 mg/kg

CC(C(=O)O)c1cccc(C(=O)c2ccccc2)c1 (configuration not stated) [KETOPROFEN]
ED50 [1]: 12.5 mg/kg | inhibition in vivo at 2 mg/kg [19]: 84% | inhibition in vivo at 1 mg/kg [20]: 42% | ED50 [5]: 71 mg/kg | AID2.0 (dose doubling pain index) [6]: 1.61 mg/kg | TD50 [7]: 6.8 mg/kg

O=C(O)Cc1ccc2c(c1)OCc1ccccc1C2=O [OXEPINAC]
LD50 at 168 h [2]: 110 mg/kg | ED50 [1]: 3.7 mg/kg | inhibition in vivo at 2 mg/kg [8]: 45% | inhibition in vivo at 2 mg/kg [9]: 89% | inhibition in vivo at 0.5 mg/kg [15]: 55% | inhibition in vivo at 0.5 mg/kg [16]: 31% | ED50 [5]: 58 mg/kg | AID2.0 (dose doubling pain index) [6]: 0.44 mg/kg | TD50 [7]: 79.9 mg/kg

CCCCC1C(=O)N(c2ccccc2)N(c2ccccc2)C1=O [PHENYLBUTAZONE]
ED50 [1]: 77.7 mg/kg | inhibition in vivo at 30 mg/kg [21]: 71% | inhibition in vivo at 30 mg/kg [22]: 58% | ED50 [5]: > 400 mg/kg | AID2.0 (dose doubling pain index) [6]: 17.22 mg/kg | TD50 [7]: 96 mg/kg
